Source: PubChem BioAssay (Sanford-Burnham Center for Chemical Genomics)
Not all results are given here.
Apaf1 activ: activators of human Apaf-1 apoptosome, primary screen, biochemical, DEVD-Rh110 fluorescence, uHTS; AID 489031, 2010; 330,000 compounds, 0.31% hits; activity change, negative = activation, % at 20 µM; Apaf-1 apoptosome caspase-3 activation; hits give low values;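 active = activity change at or below -40% at 20 µM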
Target sequence (O14727 whole entry, looked up): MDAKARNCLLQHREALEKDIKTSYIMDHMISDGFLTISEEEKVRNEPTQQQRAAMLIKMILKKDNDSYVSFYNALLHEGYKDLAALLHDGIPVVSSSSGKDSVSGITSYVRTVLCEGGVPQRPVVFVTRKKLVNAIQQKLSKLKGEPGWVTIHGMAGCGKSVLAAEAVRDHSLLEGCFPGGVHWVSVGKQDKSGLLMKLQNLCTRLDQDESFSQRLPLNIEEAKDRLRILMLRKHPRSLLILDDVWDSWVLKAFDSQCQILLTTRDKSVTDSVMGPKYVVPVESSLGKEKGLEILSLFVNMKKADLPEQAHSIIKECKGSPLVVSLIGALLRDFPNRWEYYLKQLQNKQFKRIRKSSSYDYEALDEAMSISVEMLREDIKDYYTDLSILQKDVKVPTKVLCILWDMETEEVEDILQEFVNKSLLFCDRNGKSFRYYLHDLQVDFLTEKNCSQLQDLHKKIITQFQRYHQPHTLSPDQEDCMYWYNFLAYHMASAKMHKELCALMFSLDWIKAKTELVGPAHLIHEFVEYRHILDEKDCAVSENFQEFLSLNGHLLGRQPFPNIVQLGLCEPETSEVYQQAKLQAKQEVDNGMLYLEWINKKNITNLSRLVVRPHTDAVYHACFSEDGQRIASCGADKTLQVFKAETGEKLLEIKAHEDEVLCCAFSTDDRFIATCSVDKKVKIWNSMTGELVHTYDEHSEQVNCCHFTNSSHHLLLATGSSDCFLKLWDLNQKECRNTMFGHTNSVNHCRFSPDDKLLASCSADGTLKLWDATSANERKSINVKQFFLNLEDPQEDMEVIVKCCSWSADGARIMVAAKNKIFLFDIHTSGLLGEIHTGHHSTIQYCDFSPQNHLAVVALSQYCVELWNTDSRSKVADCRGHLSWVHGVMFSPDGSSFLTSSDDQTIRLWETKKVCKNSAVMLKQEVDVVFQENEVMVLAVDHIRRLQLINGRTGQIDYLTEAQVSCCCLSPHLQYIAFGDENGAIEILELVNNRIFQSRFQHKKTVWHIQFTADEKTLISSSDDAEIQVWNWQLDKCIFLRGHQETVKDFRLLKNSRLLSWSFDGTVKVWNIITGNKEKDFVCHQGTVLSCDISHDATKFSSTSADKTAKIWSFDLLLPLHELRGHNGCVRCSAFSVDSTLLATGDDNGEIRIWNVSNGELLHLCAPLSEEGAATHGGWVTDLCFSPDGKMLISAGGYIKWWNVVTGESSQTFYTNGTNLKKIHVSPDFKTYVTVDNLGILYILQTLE
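Material: biochemical Apaf-1 apoptosome reconstitution; Medium: 20 mM HEPES buffer, pH 7.5, containing CHAPS and BSA; Reagent: dATP, cytochrome c, and (Z-DEVD)2-Rh110 caspase-3 substrate; Times: 30 min preincubation, 50 min reaction, room temperature; Signal: Rh110 fluorescence, excitation 480 nm, emission 540 nm; Measure: Caspase-3 activity via Apaf-1.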
Rh110 act interf: Rh110 fluorescence interference by putative Apaf-1 activators, confirmation, artefact control for Apaf-1 activator project, biochemical, 20 µM; 980 tested, under 10 active; shares compounds with Apaf1 activ; fluorescence interference (activity change), % at 20 µM, hits read low; quenched caspase reaction, Ex480/Em540;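 active = mean activity change at or below -40% when tested at 20 µM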
Apaf-1 act conf: Apaf-1 activators, single-dose retest, confirmation, biochemical, fluorescence, DEVD-Rh110, 20 µM. shares compounds with Apaf1 activ. reconstituted apoptosome caspase-3 activity; hits give low values. activity change, negative = activation, % at 20 µM. 980 compounds, 5% hits. AID 504617, 2011;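 active = mean activity change at or below -40%, meaning activation of 40% or more, at 20 µM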
Fluor interf act: fluorescence interference of Apaf-1 activator hits, dose response, artefact control for Apaf-1 activator project | 55 tested, under 10 active | AID 588592, 2011 | EC50, µM | shares compounds with Apaf1 activ | fluorescence interference counterscreen, Apaf-1 activator assay; call rule not given here
Each line names hits and unclear results; the compound was inactive in the other large screens (follow-up assays come after a bar, where shown).

Cc1ccc(NC2=C/C(=N\S(=O)(=O)c3cccs3)c3ccccc3C2=O)c(C)c1	none
CCOc1ccc2noc3c2c1C(=O)c1ccccc1-3	none | Fluor interf act 14
O=C(O)CCCN1C(=O)/C(=C\c2ccc(-c3nc4ccccc4s3)o2)SC1=S	Apaf1 activ -81 | Rh110 act interf inactive | Apaf-1 act conf -120 | Fluor interf act inactive
CC1=NN(c2ccccc2)C(=O)/C1=C/c1cccs1	none
CCCOc1cc2c(C#N)c(N3CCCC3)nc(N)c2c(N)n1	none
Cc1ccc(C(=O)c2c3ccc(N)cc3nn2CCC(N)=O)cc1	none
CCc1cccc(C)c1NC(=S)NCc1ccc2c(c1)cc(C)n2C	none
CN(C)CCC(c1ccc(Br)cc1)c1ccccn1 (stereo unspecified)	none
CCCCOc1cc(NCc2ccccc2)c2ncn(C(C)C)c2c1	none
O=c1cc(-c2ccc(F)cc2)[nH][nH]1	none
CC(=O)N1CCc2cc(Br)cc(S(=O)(=O)NCCCN3CCCC(C)C3)c21 (stereo unspecified)	Apaf1 activ -41 | Rh110 act interf inactive | Apaf-1 act conf inactive
CC(=O)c1ccc(NC2=C(N3CCOCC3)C(=O)c3ccccc3C2=O)cc1	none
O=C1CCc2ccc(OCCCCN3CCN(c4cccc(Cl)c4Cl)CC3)cc2N1	none
N#CCCn1cc(C(CC(=O)c2ccc(Br)cc2)C(=O)O)c2ccccc21 (stereo unspecified)	Apaf1 activ -67 | Rh110 act interf inactive | Apaf-1 act conf -48 | Fluor interf act inactive
Oc1ccc(C=Nc2cccc3ncccc23)c(O)c1	none
O=C(NC1CC1)c1ccc(CS(=O)c2ccccc2)o1 (stereo unspecified)	Apaf1 activ -96.6 | Rh110 act interf inactive | Apaf-1 act conf inactive
CCOC(=O)N1CCN(c2ccc([N+](=O)[O-])cc2)CC1	Apaf1 activ -142 | Rh110 act interf inactive | Apaf-1 act conf inactive
CC(/C=N/NC(=O)Cc1cc(=O)[nH][nH]1)=C\c1ccccc1	none
C=CCn1c(COc2cccc(C)c2)nnc1SC(C)C(=O)NC1CC1 (stereo unspecified)	none
Cc1cc(/C=C\c2ccc3cc(N(C)C)ccc3[n+]2C)c(C)n1-c1ccccc1	none
Cc1cccc(CCNS(=O)(=O)c2cnc[nH]2)c1	Apaf1 activ -46 | Rh110 act interf inactive | Apaf-1 act conf inactive
NC[C@@H]1O[C@H](C23CC4CC(CC(C4)C2)C3)Cc2c1ccc(O)c2O	none
C#CCOCCOCCOCCNc1nc(N2CCN(C(=O)[C@H](CCCCN)n3cc(CN)nn3)CC2)nc(N2CCN(C(=O)[C@H](CCCCN)n3cc(CN)nn3)CC2)n1	none
Cc1cc(C(=O)COc2cccc3cccnc23)c(C)n1C	none
Cc1cc(OCc2nn[nH]n2)c2c(C)c(Cc3ccccc3)c(=O)oc2c1	Apaf1 activ -45 | Rh110 act interf inactive | Apaf-1 act conf inactive
CC(C)c1c(Cl)c(O)c(-c2ccccc2)c(=O)n1-c1ccc(F)cc1	Apaf1 activ -40.4 | Rh110 act interf inactive | Apaf-1 act conf inactive
CCOc1cc(C(c2c(C)[nH][nH]c2=O)c2c(C)[nH][nH]c2=O)ccc1OS(=O)(=O)c1ccc(C)cc1	none
CCOC(=O)C1CCN(C(=O)c2ccccc2NS(=O)(=O)c2ccccc2)CC1	Apaf1 activ -496 | Rh110 act interf inactive | Apaf-1 act conf inactive
CCOC(=O)c1nn(-c2ccccc2)c(=O)cc1OCC(=O)Nc1cc(C)ccc1OC	Apaf1 activ -57 | Rh110 act interf inactive | Apaf-1 act conf inactive
C#CCOCCOCCOCCNc1nc(N2CCN(C(=O)[C@H](Cc3ccc(O)cc3)n3cc([C@@H](N)C(C)CC)nn3)CC2)nc(N2CCN(C(=O)[C@H](Cc3cc4ccccc4[nH]3)n3cc([C@@H](N)CC(C)C)nn3)CC2)n1 (stereo partly specified)	none
Oc1c(Cl)cc(Cl)c2c1NCCC2	none
CC(=O)Nc1cc(OC(C)=O)c2nonc2c1OC(C)=O	none
COC(=O)CCC(=O)OC1(C)C(=O)C=C2C=C(C3CC3)N(CC3CC3)C=C2C1=O (stereo unspecified)	none
O=C1C(=O)N(CCN2CCOCC2)C(c2ccc([N+](=O)[O-])cc2)/C1=C(/O)c1ccc2c(c1)OCO2 (stereo unspecified)	Apaf1 activ -319 | Rh110 act interf inactive | Apaf-1 act conf inactive
O=C1CC(CC(=O)N/N=C/c2ccccc2[N+](=O)[O-])=NN1	none
CN(C)c1cc(N/N=C/c2ccccc2C(F)(F)F)nc(N(C)C)n1	none
O=C(NNc1cc(N2CCOCC2)nc(N2CCOCC2)n1)c1ccc([N+](=O)[O-])cc1	none
COC(=O)C1=C(C)N(Cc2ccccc2)C(=NCc2cc(OC)c(OC)c(OC)c2)N[C@H]1CCc1ccccc1	none
Cc1ccc(N(CC2=NCCN2)c2cccc(O)c2)cc1	none
